Measurements: ChEMBL document CHEMBL5724801, “EUbOPEN Chemogenomics Library - Multiplex” (2024)
Values joined by “and” are separate entries in the source; they are usually repeats but may differ in a detail not shown here. Identical values can stand only once.

Tests used:
[1] = test system: HEK-293T; assay: Multiplex assay against HEK293T; type: toxicity, cell-based; conditions: human
How it was run: (§1)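 Phenotypes for tubulin, mitochondrial mass and membrane permeability are expressed as per cents of healthy-nucleus cells. Cells were stained live at seeding with Hoechst33342, BioTracker Green Microtubule Cytoskeleton Dye, MitoTracker Red and Annexin V Alexa Fluor 680, then imaged after compound addition on a CQ1 microscope at 37°C and 5% CO2. Machine-learning gating in CellPathfinder separated Hoechst high-intensity objects from normal cells, divided normal cells by nuclear state (healthy, pyknosed, fragmented) and divided pyknosed cells into mitotic or apoptotic.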

[2] = test system: U2OS; assay: Multiplex assay against U2OS; type: toxicity, cell-based; conditions: human; how it was run: as §1
[3] = 24 h, 10 µM, compound concentration 10 uM
[4] = 48 h, 1 µM, compound concentration 1 uM
[5] = 48 h, 10 µM, compound concentration 10 uM
[6] = 12 h, 1 µM, compound concentration 1 uM
[7] = 12 h, 10 µM, compound concentration 10 uM
[8] = 24 h, 1 µM, compound concentration 1 uM

## Cc1noc(C)c1-c1cnc2c(-c3ccc(C(=O)O)cc3)cn([C@@H](C)c3ccccn3)c2c1 [PLX-51107]
[1]; [3]
  Population Healthy Nuclei (%): 62.01% and 40.13%
  Population Hoechst High Intensity Objects (%): 0%
  Population Membrane Permeable-Phenotype (%): 0% and 0.81%
  Population Mitochondria Different-Phenotype (%): 8.3% and 4.84%
  Population Mitotic Cells (%): 89.33% and 86.51%
  Population Normal (%): 100%
  Population Pyknosed Nuclei (%): 36.76% and 40.78%
  Population Tubulin-Different-Phenotype (%): 0% and 5.65%
  Total Cell Count: 408 and 309
[1]; [4]
  Population Fragmented Nuclei (%): 6.3% and 3.02%
  Population Healthy Nuclei (%): 84.08% and 65.66%
  Population Hoechst High Intensity Objects (%): 0.14% and 0%
  Population Membrane Permeable-Phenotype (%): 0.33% and 1.15%
  Population Mitochondria Different-Phenotype (%): 5.35% and 6.9%
  Population Mitotic Cells (%): 94.96% and 79.52%
  Population Normal (%): 99.86% and 100%
  Population Tubulin-Different-Phenotype (%): 0.33% and 2.87%
[1]; [5]
  Population Healthy Nuclei (%): 78.62% and 47.53%
  Population Hoechst High Intensity Objects (%): 0%
  Population Membrane Permeable-Phenotype (%): 0.21% and 0.65%
  Population Mitochondria Different-Phenotype (%): 10.49% and 12.34%
  Population Mitotic Cells (%): 95.33% and 80.87%
  Population Normal (%): 100%
  Population Pyknosed Nuclei (%): 18.01% and 35.49%
  Population Tubulin-Different-Phenotype (%): 0.43% and 6.49%
  Total Cell Count: 594 and 324
[2]; [6]
  Population Apoptotic (%): 28.33% and 48.15%
  Population Fragmented Nuclei (%): 2.1% and 1.04%
  Population Healthy Nuclei (%): 85.32% and 84.97%
  Population Hoechst High Intensity Objects (%): 0%
  Population Membrane Permeable-Phenotype (%): 0.25% and 4.88%
  Population Mitochondria Different-Phenotype (%): 0% and 5.49%
  Population Mitotic Cells (%): 71.67% and 51.85%
  Population Normal (%): 100%
  Population Pyknosed Nuclei (%): 12.58% and 13.99%
  Population Tubulin-Different-Phenotype (%): 0.74% and 3.05%
  Total Cell Count: 477 and 193
[2]; [7]
  Population Apoptotic (%): 30.77% and 33.33%
  Population Fragmented Nuclei (%): 2.92% and 1.9%
  Population Healthy Nuclei (%): 82.47% and 82.91%
  Population Hoechst High Intensity Objects (%): 0%
  Population Membrane Permeable-Phenotype (%): 1.36% and 3.05%
  Population Mitochondria Different-Phenotype (%): 0.27% and 7.63%
  Population Mitotic Cells (%): 69.23% and 66.67%
  Population Normal (%): 100%
  Population Pyknosed Nuclei (%): 14.61% and 15.19%
  Population Tubulin-Different-Phenotype (%): 1.36% and 1.53%
  Total Cell Count: 445 and 158
[2]; [8]
  Population Apoptotic (%): 32.76% and 59.26%
  Population Fragmented Nuclei (%): 3.22% and 5.11%
  Population Healthy Nuclei (%): 87.88% and 85.04%
  Population Hoechst High Intensity Objects (%): 0%
  Population Membrane Permeable-Phenotype (%): 0.52% and 4.29%
  Population Mitochondria Different-Phenotype (%): 0.35% and 3.86%
  Population Mitotic Cells (%): 67.24% and 40.74%
  Population Normal (%): 100%
  Population Pyknosed Nuclei (%): 8.9% and 9.85%
  Population Tubulin-Different-Phenotype (%): 0.52% and 2.15%
  Total Cell Count: 652 and 274
[2]; [3]
  Population Apoptotic (%): 43.37% and 43.48%
  Population Fragmented Nuclei (%): 5.51% and 6.04%
  Population Healthy Nuclei (%): 79.23% and 81.32%
  Population Hoechst High Intensity Objects (%): 0%
  Population Membrane Permeable-Phenotype (%): 0.93% and 2.7%
  Population Mitochondria Different-Phenotype (%): 0% and 4.73%
  Population Mitotic Cells (%): 56.63% and 56.52%
  Population Normal (%): 100%
  Population Pyknosed Nuclei (%): 15.26% and 12.64%
  Population Tubulin-Different-Phenotype (%): 0.46% and 0.68%
  Total Cell Count: 544 and 182
[2]; [4]
  Population Apoptotic (%): 51.49% and 72.73%
  Population Fragmented Nuclei (%): 10.29% and 4.03%
  Population Healthy Nuclei (%): 80.83% and 86.62%
  Population Hoechst High Intensity Objects (%): 0%
  Population Membrane Permeable-Phenotype (%): 0.44% and 2.21%
  Population Mitochondria Different-Phenotype (%): 0.11% and 1.47%
  Population Mitotic Cells (%): 48.51% and 27.27%
  Population Normal (%): 100%
  Population Pyknosed Nuclei (%): 8.88% and 9.34%
  Population Tubulin-Different-Phenotype (%): 0.44% and 1.47%
  Total Cell Count: 1137 and 471
[2]; [5]
  Population Apoptotic (%): 58.54% and 60.87%
  Population Fragmented Nuclei (%): 17.75% and 9.91%
  Population Healthy Nuclei (%): 65.96% and 70.26%
  Population Hoechst High Intensity Objects (%): 0%
  Population Membrane Permeable-Phenotype (%): 0.6% and 1.84%
  Population Mitochondria Different-Phenotype (%): 0% and 2.45%
  Population Mitotic Cells (%): 41.46% and 39.13%
  Population Normal (%): 100%
  Population Pyknosed Nuclei (%): 16.29% and 19.83%
  Population Tubulin-Different-Phenotype (%): 1.2% and 0.61%
